Laboratory results as given in ChEMBL document CHEMBL2406930, “Synthesis and electrochemical and biological studies of novel coumarin-chalcone hybrid compounds” (J Med Chem, 2013).
Active and inactive are the calls of the source. The calls are words filed in the database; no cut-off is given here.

What was measured:
[1] = (§1) Cytoprotective activity against peroxynitrite-induced toxicity in BAEC assessed as cell viability at 20 uM after 24 hrs by MTT assay; assay type: functional; details: Bos taurus, read-out: Activity
Procedure, shortened: (§2)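 Bovine aortic endothelial cells (BAEC) in DMEM with 10% FBS, endothelial growth supplement and no antibiotics were grown to 60–70% confluency. They were pretreated 24 h with compound at 10 or 20 µM, then washed twice with PBS. Insult was 1 mM H2O2 for 2 h, or 500 µM SIN-1 (peroxynitrite source) for 4 h. Viability was read by MTT reduction, formazan in DMSO, A570.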

[2] = Cytotoxicity against BAEC assessed as cell viability at 50 uM after 24 hrs by MTT assay; design: species or system Bos taurus; details: cattle, BAEC cells; read-out: Activity
Procedure, shortened: (§3)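 BAEC seeded at 10^4–10^5 cells/mL were grown to 60–70% confluency and exposed to compound (10–50 µM) for 24 h. Medium was then replaced and MTT added for 2 h at 37 °C. Formazan was dissolved in DMSO and read at 570 nm. Viability was taken relative to solvent-only wells, n = 3, mean ± SEM.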

[3] = Cytotoxicity against BAEC assessed as cell viability at 20 uM after 24 hrs by MTT assay; design: species or system Bos taurus; details: cattle, BAEC cells; read-out: Activity; procedure, shortened: as §3
[4] = Antioxidant activity assessed as hydroxyl radical scavenging activity at 4 mM after 5 mins by ESR spectroscopy analysis
[5] = Cytotoxicity against BAEC assessed as cell viability at 10 uM after 24 hrs by MTT assay; design: species or system Bos taurus; details: cattle, BAEC cells; read-out: Activity; procedure, shortened: as §3
[6] = Antioxidant activity assessed as trolox equivalents of peroxyl radical scavenging activity at 0.3 to 2 uM preincubated for 15 mins by ORAC assay relative to control; assay type: functional
Procedure, shortened: (§4)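 Peroxyl radical scavenging by ORAC-FL in 75 mM sodium phosphate buffer (pH 7.4) at 37 °C. Fluorescein was 70 nM final. Compounds in methanol were tested at 0.3–2 µM for monohydroxy and 0.5–7 µM for dihydroxy derivatives, preincubated 15 min, then AAPH was added (18 mM final). Fluorescence (ex 485, em 528 nm) was read each minute for 120 min. Net AUC minus methanol blank was referenced to Trolox (0.5–2.5 µM).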

[7] = Antioxidant activity assessed as peroxyl radical scavenging activity by ORAC assay relative to trolox; assay type: functional
Procedure, shortened: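 Fluorescein-based ORAC in 75 mM sodium phosphate buffer pH 7.4 with FL 70 nM (final). Compounds in methanol at 0.3–2 µM (monohydroxy) or 0.5–7 µM (dihydroxy) preincubated 15 min at 37 °C, then AAPH 18 mM (final) added. Fluorescence (ex 485, em 528 nm) read every 1 min for 120 min. Net AUC minus methanol blank, expressed against Trolox calibration (0.5–2.5 µM).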

[8] = (§5) Cytoprotective activity against H2O2-induced toxicity in BAEC assessed as cell viability at 10 uM after 24 hrs by MTT assay; assay type: functional; details: Bos taurus, read-out: Activity; procedure, shortened: as §2
BAEC [9] = test: as §1; assay type: functional; details: Bos taurus; procedure, shortened: as §2
[10] = Antioxidant activity assessed as trolox equivalents of peroxyl radical scavenging activity at 0.7 to 7 uM preincubated for 15 mins by ORAC assay relative to control; assay type: functional; details: 0.5 to 7 uM; in the assay text read “0.5 to 7 uM” for “0.7 to 7 uM”; procedure, shortened: as §4
BAEC [11] = test: as §5; assay type: functional; details: Bos taurus; procedure, shortened: as §2

O=C(c1ccc(O)cc1)c1cc2cc(O)ccc2oc1=O
viability at 20 µM [1]: 90% | viability at 24 h, 50 µM [2]: 93% | viability at 24 h, 20 µM [3]: 94% | Activity [4]: 58% | viability at 24 h, 10 µM [5]: 68% | Ratio [6]: 14.1

Cc1c(C)c2c(c(C)c1O)CCC(C)(C(=O)O)O2 (stereo not drawn)
Activity [4]: 31% | Ratio [6]: 1

O=c1c(O)c(-c2ccc(O)c(O)c2)oc2cc(O)cc(O)c12
Ratio [7]: 7.3

Cc1cccc2cc(C(=O)c3ccc(O)cc3)c(=O)oc12
viability at 20 µM [1]: 90% | viability at 24 h, 50 µM [2]: 101% | viability at 24 h, 20 µM [3]: 82% | Activity [4]: 45% | viability at 24 h, 10 µM [5]: 87% | viability at 10 µM [8]: 40% | Ratio [6]: 10.9

Oc1cc(O)c2c(c1)OC(c1ccc(O)c(O)c1)C(O)C2 (stereo not drawn)
Ratio [7]: 6.8

O=C(c1ccc(O)cc1)c1cc2cc(Br)ccc2oc1=O
viability at 20 µM [1]: 90% | viability at 24 h, 50 µM [2]: 104% | viability at 24 h, 20 µM [3]: 93% | Activity [4]: 28% | viability at 24 h, 10 µM [5]: 95% | Ratio [6]: 9.5

O=C(c1ccccc1)c1cc2cc(Br)cc(O)c2oc1=O
viability at 20 µM [1]: 90% | viability at 24 h, 50 µM [2]: 93% | viability at 24 h, 20 µM [3]: 101% | Activity [4]: 65% | viability at 24 h, 10 µM [5]: 96% | Ratio [6]: 8.3

O=C(c1ccc(O)c(O)c1)c1cc2cccc(O)c2oc1=O
viability at 24 h, 50 µM [2]: 63% | viability at 24 h, 20 µM [3]: 68% | Activity [4]: 75% | viability at 24 h, 10 µM [5]: 49% | Ratio [6]: 8.1

O=C(c1ccccc1)c1cc2cc(O)ccc2oc1=O
Activity (BAEC [9]): inactive | viability at 24 h, 50 µM [2]: 86% | viability at 24 h, 20 µM [3]: 95% | Activity [4]: 39% | viability at 24 h, 10 µM [5]: 88% | viability at 10 µM [8]: 40% | Ratio [6]: 11.5

O=C(c1ccc(O)cc1)c1cc2ccccc2oc1=O
viability at 24 h, 50 µM [2]: 44% | viability at 24 h, 20 µM [3]: 60% | Activity [4]: 26% | viability at 24 h, 10 µM [5]: 76% | Ratio [6]: 9.2

O=C(c1ccc(O)c(O)c1)c1cc2cc(Br)cc(O)c2oc1=O
viability at 24 h, 50 µM [2]: 71% | viability at 24 h, 20 µM [3]: 23% | Activity [4]: 100% | viability at 24 h, 10 µM [5]: 64% | Ratio [6]: 8.8

O=C(c1ccc(O)c(O)c1)c1cc2cc(Br)ccc2oc1=O
Activity (BAEC [9]): inactive | viability at 24 h, 50 µM [2]: 92% | viability at 24 h, 20 µM [3]: 100% | Ratio [10]: 13 | Activity [4]: 100% | viability at 24 h, 10 µM [5]: 102% | Activity (BAEC [11]): inactive
